Key:
[1] = Concentration required for inhibition of lipid synthesis in primary cultures of rat hepatocytes; format: functional, cell-based; details: Hepatocyte
Procedure, shortened: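 Primary hepatocytes from male Sprague-Dawley rats (Seglen isolation), plated at 1.5×10^5 cells/cm² on collagen in serum-containing DMEM, switched to serum-free medium after 4 h, grown overnight to monolayers. Cells incubated 4 h with 0.25 μCi [1-14C]acetate/well (1 Ci/mol final) plus 0, 1, 3, 10, 30, 100 or 300 μM compound. Lipids extracted into scintillant and counted; IC50 taken from lipid synthesis rates.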

Rattus norvegicus [2] = assay: Amount of insulin in obese Zucker rats after 2 weeks of treatment at a dose of 30 mg/kg/day; format: functional
Procedure, shortened: (§1)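 Female obese Zucker rats [Crl:(Zuc)-faBR], 400–500 g, given daily oral gavage in 20% EtOH/80% PEG-200 for up to 14 days. After a 6-h fast, serum was collected pretreatment and at day 7 (orbital bleed) and day 14 (cardiac puncture) and stored at -80 °C. Insulin was measured by ELISA. Values are mean ± SEM.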

Rattus norvegicus [3] = assay: Amount of glucose in obese Zucker rats after 2 weeks of treatment at a dose of 100 mg/kg/day; format: functional
Procedure, shortened: (§2)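 Female Zucker fatty rats [Crl:(Zuc)-faBR], 10–12 weeks old (400–500 g), gavaged daily with vehicle (20% EtOH/80% PEG-200, 0.25% of body weight) or compound. After a 6-h fast, blood glucose was read by glucometer from tail-prick blood of unanesthetized rats before dosing and after 1 and 2 weeks. Values are mean ± SEM.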

Rattus norvegicus [4] = assay: Amount of insulin in obese Zucker rats at pre-treatment at a dose of 3 mg/kg/day; format: functional; procedure, shortened: as §1
Rattus norvegicus [5] = assay: Amount of insulin in obese Zucker rats at pre-treatment at a dose of 30 mg/kg/day; format: functional; procedure, shortened: as §1
Rattus norvegicus [6] = assay: Amount of triglycerides in obese Zucker rats at pre-treatment at a dose of 0 mg/kg/day; format: functional
Procedure, shortened: (§3)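 Female Zucker fatty rats [Crl:(Zuc)-faBR], 10–12 weeks old (400–500 g), dosed once daily by oral gavage in 20% EtOH/80% PEG-200 for up to 14 days. After a 6-h fast, serum was taken pre-dose, at day 7 (orbital venous plexus, O2/CO2 anaesthesia) and at day 14 (cardiac puncture), stored at −80 °C, and assayed on a Hitachi 912 automatic analyzer. Mean ± SEM.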

Rattus norvegicus [7] = assay: Amount of triglycerides in obese Zucker rats after 1 week of treatment at a dose of 0 mg/kg/day; format: functional; procedure, shortened: as §3
Rattus norvegicus [8] = assay: Amount of triglycerides in obese Zucker rats after 1 week of treatment at a dose of 3 mg/kg/day; format: functional; procedure, shortened: as §3
Rattus norvegicus [9] = assay: Amount of triglycerides in obese Zucker rats after 1 week of treatment at a dose of 30 mg/kg/day; format: functional; procedure, shortened: as §3
Rattus norvegicus [10] = assay: Amount of nonesterified fatty acids in obese Zucker rats at pre-treatment at a dose of 3 mg/kg/day; format: functional; procedure, shortened: as §3
Rattus norvegicus [11] = assay: Amount of triglycerides in obese Zucker rats after 2 weeks of treatment at a dose of 100 mg/kg/day; format: functional; procedure, shortened: as §3
Rattus norvegicus [12] = assay: Amount of HDL-cholesterol in obese Zucker rats after 2 weeks of treatment at a dose of 30 mg/kg/day; format: functional
Procedure, shortened: (§4)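 Female Zucker fatty rats [Crl:(Zuc)-faBR], 10–12 weeks old (400–500 g), dosed once daily by oral gavage in 20% EtOH/80% PEG-200 (dose volume 0.25% of body weight). Rats were fasted 6 h and bled before dosing and at day 7 (orbital plexus), and at day 14 (cardiac puncture). Serum cholesterol fractions came from Superose 6 gel-filtration lipoprotein profiles (% peak area × serum total cholesterol). Values are mean ± SEM.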

Rattus norvegicus [13] = assay: Percentage change of triglycerides in obese female Zucker rats after 2 weeks of pre-treatment at a dose of 100 mg/kg/day; format: functional
Procedure, shortened: (§5)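 Female Zucker fatty rats [Crl:(Zuc)-faBR], 10–12 weeks old (400–500 g), acclimated 7 days and fed rodent chow. Dosed once daily by oral gavage in 20% EtOH/80% PEG-200 (v/v), at 0.25% of body weight, for 2 weeks. Blood taken after a 6-h fast: orbital plexus before dosing and at day 7, cardiac puncture at day 14. Serum lipoprotein cholesterol measured by Superose 6 gel filtration with on-line cholesterol detection. Values are % change from pretreatment, mean ± SEM.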

Rattus norvegicus [14] = assay: Percentage change of non-HDL cholesterol levels in obese female Zucker rats after 2 weeks of pre-treatment at a dose of 100 mg/kg/day; format: functional; procedure, shortened: as §5
Rattus norvegicus [15] = assay: Amount of nonesterified fatty acids in obese Zucker rats after 1 week of treatment at a dose of 30 mg/kg/day; format: functional; procedure, shortened: as §3
Rattus norvegicus [16] = assay: Amount of nonesterified fatty acids in obese Zucker rats after 2 weeks of treatment at a dose of 3 mg/kg/day; format: functional; procedure, shortened: as §3
Rattus norvegicus [17] = assay: Percent decrease in triglycerides in obese Zucker rats after 2 weeks of treatment at a dose of 100 mg/kg/day; format: functional; parameters: scale not given: the % may be the effect or the level left
Procedure, shortened: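 Female Zucker fatty rats [Crl:(Zuc)-faBR], 10–12 weeks, 400–500 g, acclimated 7 days on chow. Compound or vehicle (20% EtOH/80% PEG-200) given by daily oral gavage for 2 weeks, 0–100 mg/kg/day. After a 6 h fast, blood was taken before dosing, at 1 wk and at 2 wk. Serum lipids, NEFA and insulin (ELISA) were measured; glucose by glucometer. HDL/non-HDL-C came from Superose 6 gel-filtration profiles. Values are % change from pretreatment, mean ± SEM.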

Rattus norvegicus [18] = assay: Amount of nonesterified fatty acids in obese Zucker rats after 1 week of treatment at a dose of 100 mg/kg/day; format: functional; procedure, shortened: as §3
Rattus norvegicus [19] = assay: Amount of nonesterified fatty acids in obese Zucker rats after 2 weeks of treatment at a dose of 10 mg/kg/day; format: functional; procedure, shortened: as §3
Rattus norvegicus [20] = assay: Amount of HDL-cholesterol in obese Zucker rats after 1 week of treatment at a dose of 3 mg/kg/day; format: functional; procedure, shortened: as §4
Rattus norvegicus [21] = assay: Amount of HDL-cholesterol in obese Zucker rats at pre-treatment at a dose of 10 mg/kg/day; format: functional; procedure, shortened: as §4
Rattus norvegicus [22] = assay: Amount of HDL-cholesterol in obese Zucker rats at pre-treatment at a dose of 30 mg/kg/day; format: functional; procedure, shortened: as §4
Rattus norvegicus [23] = assay: Amount of glucose in obese Zucker rats after 1 week of treatment at a dose of 0 mg/kg/day; format: functional; procedure, shortened: as §2
Rattus norvegicus [24] = assay: Amount of insulin in obese Zucker rats after 1 week of treatment at a dose of 0 mg/kg/day; format: functional; procedure, shortened: as §1
Rattus norvegicus [25] = assay: Amount of glucose in obese Zucker rats after 1 week of treatment at a dose of 10 mg/kg/day; format: functional; procedure, shortened: as §2
Rattus norvegicus [26] = assay: Amount of triglycerides in obese Zucker rats at pre-treatment at a dose of 10 mg/kg/day; format: functional; procedure, shortened: as §3
Rattus norvegicus [27] = assay: Amount of triglycerides in obese Zucker rats at pre-treatment at a dose of 30 mg/kg/day; format: functional; procedure, shortened: as §3
Rattus norvegicus [28] = assay: Amount of glucose in obese Zucker rats after 1 week of treatment at a dose of 100 mg/kg/day; format: functional; procedure, shortened: as §2
Rattus norvegicus [29] = assay: Amount of glucose in obese Zucker rats after 2 weeks of treatment at a dose of 30 mg/kg/day; format: functional; procedure, shortened: as §2
Rattus norvegicus [30] = assay: Amount of glucose in obese Zucker rats at pre-treatment at a dose of 100 mg/kg/day; format: functional; procedure, shortened: as §2
Rattus norvegicus [31] = assay: Amount of non-HDL-cholesterol in obese Zucker rats after 2 weeks of treatment at a dose of 100 mg/kg/day; format: functional; procedure, shortened: as §4

SMILES | IC50 [1] [µM] | Activity (Rattus norvegicus [2]) [ng/mL] | Activity (Rattus norvegicus [3]) [mg/dL] | Activity (Rattus norvegicus [4]) [ng/mL] | Activity (Rattus norvegicus [5]) [ng/mL] | Activity (Rattus norvegicus [6]) [mg/dL] | Activity (Rattus norvegicus [7]) [mg/dL] | Activity (Rattus norvegicus [8]) [mg/dL] | Activity (Rattus norvegicus [9]) [mg/dL] | Activity (Rattus norvegicus [10]) [mg/dL] | Activity (Rattus norvegicus [11]) [mg/dL] | Activity (Rattus norvegicus [12]) [mg/dL] | Change (Rattus norvegicus [13]) [%] | Change (Rattus norvegicus [14]) [%] | Activity (Rattus norvegicus [15]) [mg/dL] | Activity (Rattus norvegicus [16]) [mg/dL] | Activity (Rattus norvegicus [17]) [%] | Activity (Rattus norvegicus [18]) [mg/dL] | Activity (Rattus norvegicus [19]) [mg/dL] | Activity (Rattus norvegicus [20]) [mg/dL] | also measured
CC(C)(CO)CCCCC(=O)CCCCC(C)(C)CO | 4 | 9.8 | 118 | 8.8 | 9.3 | 933 | 1114 | 800 | 726 | 1.1 | 702 | 61 | -29 | -10 | 1.1 | 1.6 | -33 | 0.98 | 1 | 43 | Activity (Rattus norvegicus [21]): 46 mg/dL; Activity (Rattus norvegicus [22]): 43 mg/dL; Activity (Rattus norvegicus [23]): 118 mg/dL; Activity (Rattus norvegicus [24]): 8.7 ng/mL; Activity (Rattus norvegicus [25]): 110 mg/dL; Activity (Rattus norvegicus [26]): 777 mg/dL; Activity (Rattus norvegicus [27]): 998 mg/dL; Activity (Rattus norvegicus [28]): 120 mg/dL; Activity (Rattus norvegicus [29]): 120 mg/dL; Activity (Rattus norvegicus [30]): 114 mg/dL; Activity (Rattus norvegicus [31]): 32 mg/dL
CC(C)(CCCCC(=O)CCCCC(C)(C)C(=O)O)C(=O)O | 3 | 8.5 | 122 | 10.4 | 7.7 | 130 | 1333 | 775 | 826 | 1.5 | 440 | 50 | -69 | -41 | 1 | 1.5 | -54 | 0.81 | 1.5 | 36 | Activity (Rattus norvegicus [21]): 37 mg/dL; Activity (Rattus norvegicus [22]): 34 mg/dL; Activity (Rattus norvegicus [23]): 124 mg/dL; Activity (Rattus norvegicus [24]): 8.4 ng/mL; Activity (Rattus norvegicus [25]): 105 mg/dL; Activity (Rattus norvegicus [26]): 1143 mg/dL; Activity (Rattus norvegicus [27]): 1242 mg/dL; Activity (Rattus norvegicus [28]): 113 mg/dL; Activity (Rattus norvegicus [29]): 118 mg/dL; Activity (Rattus norvegicus [30]): 110 mg/dL; Activity (Rattus norvegicus [31]): 22 mg/dL
CC(C)(CCCCCC(=O)CCCCCC(C)(C)C(=O)O)C(=O)O | 3 | 7.7 | 105 | 8.6 | 9.8 | 950 | 1119 | 995 | 213 | 1.3 | 78 | 208 | -94 | -99 | 0.88 | 1 | -92 | 0.98 | 0.95 | 75 | Activity (Rattus norvegicus [21]): 86 mg/dL; Activity (Rattus norvegicus [22]): 62 mg/dL; Activity (Rattus norvegicus [23]): 123 mg/dL; Activity (Rattus norvegicus [24]): 10.1 ng/mL; Activity (Rattus norvegicus [25]): 122 mg/dL; Activity (Rattus norvegicus [26]): 863 mg/dL; Activity (Rattus norvegicus [27]): 982 mg/dL; Activity (Rattus norvegicus [28]): 92 mg/dL; Activity (Rattus norvegicus [29]): 130 mg/dL; Activity (Rattus norvegicus [30]): 117 mg/dL; Activity (Rattus norvegicus [31]): 3 mg/dL

— ChEMBL document CHEMBL1137992, “Long hydrocarbon chain keto diols and diacids that favorably alter lipid disorders in vivo” (J Med Chem, 2004)
